A selection: hits, their analogues and other compounds. The true share with any hit is near 2.6%.
TDP2 absorb = blocks human TDP2 phosphodiesterase activity; O95551; recombinant TDP2, T5PNP hydrolysis, p-nitrophenol absorbance 415 nm; inhibition, % at 12.8 µM; hit rate 0.34% among 370,000; AID 720702;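 active = inhibition above the mean of all tested compounds plus 3 SD, set per campaign, cut at about 25% in these data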;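 also: 0% = DMSO with enzyme and 100% = buffer with substrate but no TDP2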
Target sequence (O95551 whole entry, looked up): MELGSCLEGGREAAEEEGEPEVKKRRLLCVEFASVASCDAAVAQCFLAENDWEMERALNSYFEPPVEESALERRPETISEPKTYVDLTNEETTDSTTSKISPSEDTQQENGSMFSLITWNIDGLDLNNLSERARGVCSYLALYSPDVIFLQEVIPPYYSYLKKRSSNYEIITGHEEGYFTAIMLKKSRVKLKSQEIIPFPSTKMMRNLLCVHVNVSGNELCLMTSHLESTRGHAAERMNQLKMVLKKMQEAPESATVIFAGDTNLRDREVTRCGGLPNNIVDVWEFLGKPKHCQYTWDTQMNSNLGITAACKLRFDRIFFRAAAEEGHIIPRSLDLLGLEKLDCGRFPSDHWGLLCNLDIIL
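Assay system: recombinant human TDP2 / Reagent: T5PNP substrate at 5 mM, a TopII-DNA adduct mimic / Measured by: epi absorbance from released p-nitrophenol / Evaluation: % inhibition relative to enzyme-containing and enzyme-free wells / Control set: enzyme-free and DMSO wells / Replicates: each compound tested once, singlicate / Schedule: enzyme reaction with compound for 2 h at 37 °C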
PRMT1 FP inh = PRMT1 (human) inhibition, primary screen; Q99873; recombinant PRMT1, activity-based probe fluorescence polarization; inhibition, % at 2.79 µM; hit rate 1.3% among 370,000; AID 652257;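 active = inhibition above about 21% made by adding two undisclosed values, limit read from the data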
GSTO1 inh = GSTO1 inhibition, counter-screen for RBBP9 inhibitors | P78417 | recombinant GSTO1, activity-based probe fluorescence polarization | inhibition, % at 5.96 µM | hit rate 1.1% among 300,000;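 active = inhibition above the campaign mean inhibition plus 3 SD, cut at about 35% in these data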;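 also: 0% = GSTO1-1 with DMSO and 100% = wells lacking GSTO1-1 enzyme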
Target sequence (P78417 whole entry, looked up): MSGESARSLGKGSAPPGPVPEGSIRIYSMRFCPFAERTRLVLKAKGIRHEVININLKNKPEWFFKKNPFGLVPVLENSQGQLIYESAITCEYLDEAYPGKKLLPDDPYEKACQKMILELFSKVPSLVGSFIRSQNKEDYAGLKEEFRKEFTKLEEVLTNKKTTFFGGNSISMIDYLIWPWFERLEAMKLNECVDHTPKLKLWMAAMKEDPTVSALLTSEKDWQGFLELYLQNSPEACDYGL
PAD4 FP inh = PAD4 (human) enzyme inhibition; hit rate 0.41% among 330,000; inhibition, % at 6.36 µM; recombinant PAD4, RCA probe fluorescence polarization; AID 485272; Q9UM07;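 active = percent inhibition above a cutoff equal to the mean of all tested compounds plus 3 SD, cut at about 15% in these data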;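 also: 0% = PAD4 with RCA probe and DMSO and 100% = probe without PAD4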
Apaf1 inhib = inhibitors of human Apaf-1 apoptosome; O14727; reconstituted apoptosome caspase-3 activity, DEVD-Rh110 fluorescence; inhibition, % at 20 µM; hit rate 0.71% among 330,000; AID 489030; active = inhibition of at least 40% at 20 µM;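 also: plate controls were DMSO wells for no effect and DEVD-CHO caspase inhibitor wells for full effect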
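System: reconstituted apoptosome with Apaf-1, cytochrome c, caspase-9, procaspase-3, dATP; Signal: Rh110 fluorescence intensity; Schedule: 30 min compound preincubation, 50 min activation, room temperature; Reagent: cytochrome c trigger plus (Z-DEVD)2-Rh110 caspase-3 substrate.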
Apaf-1 inh conf = Apaf-1 inhibition, single-dose confirmed; shares compounds with Apaf1 inhib; reconstituted apoptosome, caspase-3 DEVD-Rh110 fluorescence; inhibition, % at 20 µM; hit rate 25% among 1,800;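 active = mean inhibition of at least 40% at 20 µM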;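 also: plate controls were DMSO wells for no effect and DEVD-CHO caspase inhibitor control wells for full effect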
Rh110 interf inh = Rh110 signal interference in Apaf-1 inhibitor counter-screen | shares compounds with Apaf1 inhib | Rh110 fluorescence interference, quenched caspase reaction | activation (fluorescence interference), % at 20 µM | 1,800 tested, under 10 active;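 active = signal rise of 40% or more at 20 µM, treated as a fluorescence artifact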
* = called active by the depositor.

How did COc1ccc(S(=O)(=O)N2CCCCCC2)cc1C(=O)NCCc1ccccc1 do in these assays?
TDP2 absorb: -1.3; PRMT1 FP inh: -5.2; PAD4 FP inh: -3.3; Apaf1 inhib: 46.6*; Apaf-1 inh conf: 36.1; Rh110 interf inh: -7.0

What do the screens show for `CC(NCc1ccco1)C(=O)N1CCCC1` (centres undefined)?
TDP2 absorb: -5.2; PRMT1 FP inh: 3.8

How did CN1CCN(S(=O)(=O)c2cccc(C(=O)Nc3cc(C(F)(F)F)ccc3N3CCCCC3)c2)CC1 do in these assays?
TDP2 absorb: -5.5; PRMT1 FP inh: 3.3; GSTO1 inh: 6.3; PAD4 FP inh: -3.5; Apaf1 inhib: 40.5*; Apaf-1 inh conf: 22.8; Rh110 interf inh: 7.6

Results for O=c1[nH]c(=O)n(C2CCCCCC2)c(O)c1C=NCc1ccc(F)cc1 ?
TDP2 absorb: -15.9; PRMT1 FP inh: 2.4; GSTO1 inh: 2.2; PAD4 FP inh: -0.9; Apaf1 inhib: 40.4*; Apaf-1 inh conf: 23.5; Rh110 interf inh: 6.5

What do the screens show for `COc1cccc(C(=O)NCCN2C(=O)C3C4C=CC(C4)C3C2=O)c1` (centres undefined)?
TDP2 absorb: 5.5; PRMT1 FP inh: 2.1

How did CC(NC(=O)C1CCN(C(=O)c2cccs2)CC1)c1ccc(S(N)(=O)=O)cc1 (centres undefined) do in these assays?
TDP2 absorb: 5.9; PRMT1 FP inh: -2.5; PAD4 FP inh: -2.6; Apaf1 inhib: 62.1*; Apaf-1 inh conf: 34.8; Rh110 interf inh: 11.5

Results for CO[C@H]1CN(C)C(=O)c2cc(NC(=O)C3CCCC3)ccc2OC[C@@H](C)NC[C@H]1C ?
TDP2 absorb: -3.6; PRMT1 FP inh: 5.4

Results for Cc1ccc(OCCC(=O)OCC(=O)NC(=O)c2ccccc2)cc1 ?
TDP2 absorb: -9.1; PRMT1 FP inh: -2.7; GSTO1 inh: -3.3; PAD4 FP inh: -2.9; Apaf1 inhib: 11.0

Results for Cn1c(=O)[nH]c(=O)c2c1nc(SCCN1CCCCC1)n2Cc1ccccc1 ?
TDP2 absorb: -0.5; PRMT1 FP inh: -4.7; GSTO1 inh: 4.7; PAD4 FP inh: 1.1; Apaf1 inhib: -1.0

How did CN1CCN(CC(=O)N2CCn3c4c(c5cc(C6CCCCC6)ccc53)CCCC42)CC1 (centres undefined) do in these assays?
GSTO1 inh: 4.9; PAD4 FP inh: -1.5; Apaf1 inhib: 58.2*; Apaf-1 inh conf: 36.7; Rh110 interf inh: 7.4

How did N#Cc1ccc(/C=C2\CC3(OC(=O)c4ccccc4)CCCN2C3)cc1 (centres undefined) do in these assays?
TDP2 absorb: 0.0; PRMT1 FP inh: -1.2

What do the screens show for `C=CCN=C1NC(c2ccccc2)C(C(=O)OC)=C(C)N1Cc1cccc(C(F)(F)F)c1` (centres undefined)?
TDP2 absorb: 0.0; PRMT1 FP inh: 1.4

What do the screens show for `CC(NCc1ccc(OCc2ccc(Cl)cc2)cc1)C(O)c1ccccc1` (centres undefined)?
TDP2 absorb: -31.2; PRMT1 FP inh: -6.0; GSTO1 inh: -0.6; PAD4 FP inh: 0.1; Apaf1 inhib: 41.2*; Apaf-1 inh conf: 15.3; Rh110 interf inh: 3.1

Results for CCCCCc1cc(=O)oc2c(C(CCN3CCCC3)c3ccc(N(C)C)cc3)c(OC)cc(OC)c12 (centres undefined) ?
TDP2 absorb: -12.0; PRMT1 FP inh: -3.4; GSTO1 inh: 2.1; PAD4 FP inh: 4.1; Apaf1 inhib: 45.2*; Apaf-1 inh conf: 36.7; Rh110 interf inh: 13.1

Results for O=S1(=O)N=C(Nc2ccc(O)cc2)c2ccccc21 ?
TDP2 absorb: 8.6; PRMT1 FP inh: 1.2; GSTO1 inh: 7.1; PAD4 FP inh: -1.0; Apaf1 inhib: -9.6

What do the screens show for `COc1ccccc1C(CNC(=O)CNC(=O)c1ccc(Cl)c(Cl)c1)N1CCCC1` (centres undefined)?
TDP2 absorb: 7.5; PRMT1 FP inh: 0.6; PAD4 FP inh: 1.4; Apaf1 inhib: -28.9

How did CCCN(CC(=O)Nc1ccccc1C)C(=O)C1CCN(c2ncnc3sc(C)c(C)c23)CC1 do in these assays?
TDP2 absorb: -11.1; PRMT1 FP inh: -2.6; GSTO1 inh: 0.1; PAD4 FP inh: 0.4; Apaf1 inhib: 48.5*; Apaf-1 inh conf: 28.7; Rh110 interf inh: 1.9

How did CCOC(=O)c1c(NC(=O)c2cccs2)sc(C)c1CC do in these assays?
TDP2 absorb: -2.2; PRMT1 FP inh: 0.5; GSTO1 inh: 2.8; PAD4 FP inh: 4.8; Apaf1 inhib: 51.1*; Apaf-1 inh conf: 12.7; Rh110 interf inh: 8.7

What do the screens show for `COc1ccc(C(C)(O)c2nc(-c3ccncc3)cs2)cc1` (centres undefined)?
TDP2 absorb: 1.6; PRMT1 FP inh: 1.5

How did CCCCCN1CCCCC(NC(=O)c2ccccc2C)C1=O (centres undefined) do in these assays?
TDP2 absorb: -2.1; PRMT1 FP inh: 3.1

What do the screens show for `CCOC(=O)c1c(-c2ccc(C)o2)csc1NC(=S)NC(=O)c1ccc(F)cc1`?
TDP2 absorb: 2.8; PRMT1 FP inh: 4.3; GSTO1 inh: -2.3; PAD4 FP inh: -2.0; Apaf1 inhib: -7.3

What do the screens show for `CCN1CCN(Cc2ccc(NC(=O)c3ccc(C)c(NC(=O)c4cc(-c5ccc(Br)cc5)n[nH]4)c3)cc2C(F)(F)F)CC1`?
TDP2 absorb: -11.1; PRMT1 FP inh: -0.7; GSTO1 inh: -7.5; PAD4 FP inh: 0.8; Apaf1 inhib: 45.3*; Apaf-1 inh conf: 22.5; Rh110 interf inh: -2.2

What do the screens show for `Cc1ccc(SCC(=O)OCC(=O)NCCNC(=O)COC(=O)CSc2ccc(C)c(C)c2)cc1C`?
TDP2 absorb: -0.5; PRMT1 FP inh: 3.4; GSTO1 inh: -2.3; PAD4 FP inh: -1.9; Apaf1 inhib: 40.1*; Apaf-1 inh conf: 20.2; Rh110 interf inh: 16.4

How did CCCCCCCCCn1c2c(c(=N)c3c1CCC3)CCCC2 do in these assays?
Apaf1 inhib: 51.1*; Apaf-1 inh conf: 19.6; Rh110 interf inh: 9.2

How did Cc1sc2nc(CSc3ccccc3)nc(N3CCC(C(N)=O)CC3)c2c1C do in these assays?
TDP2 absorb: 1.7; PRMT1 FP inh: -4.0; GSTO1 inh: -4.5; PAD4 FP inh: 3.4; Apaf1 inhib: 14.1

How did CCCCC#Cc1ccccc1COC[B-](F)(F)F do in these assays?
TDP2 absorb: -10.3; PRMT1 FP inh: -1.3

How did COc1cc(/C=N/Nc2nc(N3CCCC3)nc(N3CCCC3)n2)ccc1O do in these assays?
TDP2 absorb: 6.5; PRMT1 FP inh: 0.9; GSTO1 inh: 0.1; PAD4 FP inh: 3.0; Apaf1 inhib: -12.0

Results for O=C(NNc1ccccc1[N+](=O)[O-])Nc1cccc(Cl)c1 ?
TDP2 absorb: 5.8; PRMT1 FP inh: 5.8; GSTO1 inh: 5.0; PAD4 FP inh: 3.1; Apaf1 inhib: -19.0

What do the screens show for `O=S(=O)(/N=C/N1CCOCC1)c1ccc(Cl)cc1`?
TDP2 absorb: 4.3; PRMT1 FP inh: -0.9; GSTO1 inh: 5.7; PAD4 FP inh: -1.1; Apaf1 inhib: 42.5*; Apaf-1 inh conf: 10.7; Rh110 interf inh: -2.9

How did CCOC(=O)C1=C(C)c2ccccc2OC1(CC)C(=O)OCC (centres undefined) do in these assays?
TDP2 absorb: -1.2; PRMT1 FP inh: -1.4; PAD4 FP inh: -3.4; Apaf1 inhib: 13.3

High-throughput results: PubChem BioAssay, several laboratories
